Activity calls are given as the source filed them. The calls are words filed in the database; no cut-off is given here.
Experiments:
HEK293 = assay: Cytotoxicity against human HEK293 cells after 48 hrs by MTT assay; type: cell-based; conditions: HEK293, 48 h
Method in brief: (§1)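 MTT viability screen for cytotoxicity across the breast cancer and normal kidney epithelial lines; IC50 reported in µM.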

Vero = assay: Cytotoxicity against African green monkey Vero cells after 48 hrs by MTT assay; type: cell-based; conditions: Chlorocebus sabaeus; method in brief: as §1
MDA-MB-231 = assay: Cytotoxicity against human MDA-MB-231 cells after 48 hrs by MTT assay; type: functional, cell-based; conditions: MDA-MB-231, 48 h; method in brief: as §1
MCF7 [1] = assay: Cytotoxicity against human MCF7 cells after 48 hrs by MTT assay; type: functional, cell-based; conditions: MCF7, 48 h; method in brief: as §1
Mus musculus [2] = assay: Toxicity in nude mouse xenografted with human MCF7 cells assessed as change in uterus at 20 mg/kg, po administered for 14 days by histomorphology relative to vehicle-treated control; type: organism-based; parameters: dose 20 mg/kg, route oral; conditions: in vivo, 336 h
Method in brief: (§2)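 MCF-7 xenograft tumors were induced in athymic nude mice and dosed at 20 mg/kg body weight/day for 14 days, alongside a vehicle-treated group. Tumor volume, average tumor size and body weight were tracked. Liver, lungs, spleen, uterus and kidney were examined histomorphologically against vehicle.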

Homo sapiens [3] = species on record: Homo sapiens; assay: Increase in MDM2 mRNA expression in human primary breast adenocarcinoma cells at 2.5 to 7.5 uM by RT-PCR analysis; type: functional
Method in brief: (§3)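 p53 and MDM2 mRNA were measured by real-time quantitative PCR in vehicle- versus compound-treated MCF-7 or primary breast cancer cells. Data are the mean of three separate experiments with SEM, compared with control.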

Mus musculus [4] = assay: Antitumor activity against human MCF7 cells xenografted in nude mouse assessed as reduction in cyclin D1 protein expression at 20 mg/kg, po administered for 14 days by Western blotting analysis; type: functional, organism-based; parameters: dose 20 mg/kg
MCF7 [5] = assay: Antitumor activity against human MCF7 cells xenografted in nude mouse assessed as reduction in tumor volume at 20 mg/kg, po administered for 14 days relative to vehicle-treated control; type: functional; parameters: scale not given: the % may be the effect or the level left; method in brief: as §2
MCF7 [6] = assay: Cell cycle arrest at G1/S phase in human MCF7 cells assessed as reduction in cyclin E1 mRNA expression at 2.5 to 7.5 uM after 48 hrs by RT-PCR analysis; type: functional, cell-based
Method in brief: (§4)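 Real-time quantitative PCR of p21, cyclin D1, A1, B1 and E1 mRNA in treated MCF-7 cells. Mean with SEM, n = 3, compared with control.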

Homo sapiens [7] = species on record: Homo sapiens; assay: Increase in p21 protein expression in human primary breast adenocarcinoma cells assessed as reduction in Rb phosphorylation at 2.5 to 7.5 uM by immunoblotting analysis; type: functional
Method in brief: (§5)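 Western blot of cell-cycle regulatory proteins (p21, cyclin D1, phospho-Rb) in MCF-7 or primary breast cancer cells. Densitometric quantitation is given as fold change versus control; mean with SEM, n = 3.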

Mus musculus [8] = assay: Toxicity in nude mouse xenografted with human MCF7 cells assessed as change in body weight at 20 mg/kg, po administered for 14 days relative to vehicle-treated control; type: organism-based; parameters: dose 20 mg/kg, route oral; conditions: in vivo, 336 h; method in brief: as §2
Mus musculus [9] = assay: Toxicity in nude mouse xenografted with human MCF7 cells assessed as change in kidney at 20 mg/kg, po administered for 14 days by histomorphology relative to vehicle-treated control; type: organism-based; parameters: dose 20 mg/kg, route oral; conditions: in vivo, 336 h; method in brief: as §2
Mus musculus [10] = assay: Toxicity in nude mouse xenografted with human MCF7 cells assessed as change in lungs at 20 mg/kg, po administered for 14 days by histomorphology relative to vehicle-treated control; type: organism-based; parameters: dose 20 mg/kg, route oral; conditions: in vivo, 336 h; method in brief: as §2
Homo sapiens [11] = species on record: Homo sapiens; assay: Increase in p53 mRNA expression in human primary breast adenocarcinoma cells at 2.5 to 7.5 uM by RT-PCR analysis; type: functional; method in brief: as §3
MCF7 [12] = assay: Increase in p21 mRNA expression in human MCF7 cells at 5 to 7.5 uM by RT-PCR analysis; type: functional, cell-based; method in brief: as §4
Homo sapiens [13] = species on record: Homo sapiens; assay: Increase in p21 protein expression in human primary breast adenocarcinoma cells assessed as reduction in cyclin D1 expression at 2.5 to 7.5 uM by immunoblotting analysis; type: functional; method in brief: as §5
MCF7 [14] = assay: Increase in p53 mRNA expression in human MCF7 cells at 2.5 to 7.5 uM by RT-PCR analysis; type: functional, cell-based; method in brief: as §3
MCF7 [15] = assay: Increase in MDM2 protein expression in human MCF7 cells; type: functional, cell-based
[16] = Increase in p21 protein expression in human primary breast adenocarcinoma cells at 7.5 uM by immunoblotting analysis relative to control; type: functional; method in brief: as §5
Mus musculus [17] = assay: Antitumor activity against human MCF7 cells xenografted in nude mouse assessed as increase in p21 protein expression at 20 mg/kg, po administered for 14 days by Western blotting analysis; type: functional, organism-based; parameters: dose 20 mg/kg
MCF7 [18] = assay: Increase in MDM2 mRNA expression in human MCF7 cells at 2.5 to 7.5 uM by RT-PCR analysis; type: functional, cell-based; method in brief: as §3
MCF7 [19] = assay: Antitumor activity against human MCF7 cells xenografted in nude mouse assessed as reduction in tumor size at 20 mg/kg, po administered for 14 days relative to vehicle-treated control; type: functional; parameters: scale not given: the % may be the effect or the level left; method in brief: as §2
MCF7 [20] = assay: Cell cycle arrest at G2/M phase in human MCF7 cells assessed as reduction in cyclin B1 mRNA expression at 2.5 to 7.5 uM after 48 hrs by RT-PCR analysis; type: functional, cell-based; method in brief: as §4
Homo sapiens [21] = species on record: Homo sapiens; assay: Increase in MDM2 protein expression in human primary breast adenocarcinoma cells; type: functional
Mus musculus [22] = assay: Toxicity in nude mouse xenografted with human MCF7 cells assessed as change in liver at 20 mg/kg, po administered for 14 days by histomorphology relative to vehicle-treated control; type: organism-based; parameters: dose 20 mg/kg, route oral; conditions: in vivo, 336 h; method in brief: as §2
MCF7 [23] = assay: Cell cycle arrest at G1/S phase in human MCF7 cells assessed as reduction in cyclin D1 mRNA expression at 2.5 to 7.5 uM after 48 hrs by RT-PCR analysis; type: functional, cell-based; method in brief: as §4
MCF7 [24] = assay: Increase in p53 […] in human MCF7 cells assessed as increase in p21 promoter activity after 18 hrs by luciferase reporter gene assay; type: functional, cell-based
MCF7 [25] = assay: Cell cycle arrest in human MCF7 cells assessed as accumulation at G1 phase at 7.5 uM after 48 hrs by propidium iodide staining-based flow cytometry (reference value: 60%); type: functional
Method in brief: (§6)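 Cells were exposed to 7.5µM, then stained with propidium iodide and analysed by flow cytometry for the percentage of cells in each cell-cycle phase. Mean with SEM is from three independent experiments, compared with control.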

MCF7 [26] = assay: Cell cycle arrest at G1/S phase in human MCF7 cells assessed as reduction in cyclin A1 mRNA expression at 2.5 to 7.5 uM after 48 hrs by RT-PCR analysis; type: functional, cell-based; method in brief: as §4
[27] = Cell cycle arrest in human primary breast adenocarcinoma cells assessed as accumulation at G1 phase at 7.5 uM after 48 hrs by propidium iodide staining-based flow cytometry (reference value: 60%); type: functional; method in brief: as §6
MCF7 [28] = assay: Increase in p21 protein expression in human MCF7 cells at 7.5 uM by immunoblotting analysis relative to control; type: functional; method in brief: as §5
MCF7 [29] = assay: Increase in p21 protein expression in human MCF7 cells assessed as reduction in cyclin D1 expression at 2.5 to 7.5 uM by immunoblotting analysis; type: functional, cell-based; method in brief: as §5
Mus musculus [30] = assay: Toxicity in nude mouse xenografted with human MCF7 cells assessed as change in spleen at 20 mg/kg, po administered for 14 days by histomorphology relative to vehicle-treated control; type: organism-based; parameters: dose 20 mg/kg, route oral; conditions: in vivo, 336 h; method in brief: as §2
MCF7 [31] = assay: Increase in p53 protein expression in human MCF7 cells; type: functional, cell-based
Homo sapiens [32] = species on record: Homo sapiens; assay: Increase in p53 protein expression in human primary breast adenocarcinoma cells; type: functional
MCF7 [33] = assay: Increase in p21 protein expression in human MCF7 cells assessed as reduction in Rb phosphorylation at 2.5 to 7.5 uM by immunoblotting analysis; type: functional, cell-based; method in brief: as §5
Mus musculus [34] = assay: Antitumor activity against human MCF7 cells xenografted in nude mouse assessed as reduction in phosphorylated Rb level at 20 mg/kg, po administered for 14 days by Western blotting analysis; type: functional, organism-based; parameters: dose 20 mg/kg

SMILES: O=C(c1ccc(OCCN2CCCCC2)cc1)C1[C@H](c2ccccc2)[C@@H](c2ccccc2)NC12C(=O)Nc1ccccc12 (some centres undefined)
- IC50 (HEK293): 30.8 µM
- IC50 (Vero): 32.4 µM
- IC50 (MDA-MB-231): 28.2 µM
- IC50 (MCF7 [1]): 13.9 µM

SMILES: O=C(c1ccc([N+](=O)[O-])cc1)C1[C@H](c2ccccc2)[C@@H](c2ccccc2)NC12C(=O)Nc1ccccc12 (some centres undefined)
- IC50 (HEK293): 21.4 µM
- IC50 (Vero): > 50 µM
- IC50 (MDA-MB-231): 29.5 µM
- IC50 (MCF7 [1]): 15.5 µM

SMILES: CN(C)CCCOc1ccc(C(=O)C2[C@H](c3ccccc3)[C@@H](c3ccccc3)NC23C(=O)Nc2ccccc23)cc1 (some centres undefined)
- IC50 (HEK293): > 50 µM
- IC50 (Vero): > 50 µM
- IC50 (MDA-MB-231): 9.2 µM
- IC50 (MCF7 [1]): 9.6 µM

SMILES: CC(CN(C)C)Oc1ccc(C(=O)C2[C@H](c3ccccc3)[C@@H](c3ccccc3)NC23C(=O)Nc2ccccc23)cc1 (some centres undefined)
- IC50 (HEK293): > 50 µM
- IC50 (Vero): > 50 µM
- IC50 (MDA-MB-231): > 50 µM
- IC50 (MCF7 [1]): 20.5 µM

SMILES: O=C(c1ccc(OCCN2CCOCC2)cc1)C1[C@H](c2ccccc2)[C@@H](c2ccccc2)NC12C(=O)Nc1ccccc12 (some centres undefined)
- IC50 (HEK293): > 50 µM
- IC50 (Vero): > 50 µM
- IC50 (MDA-MB-231): > 50 µM
- IC50 (MCF7 [1]): > 50 µM

SMILES: O=C(c1ccc(OCCN2CCCCC2)cc1)C1[C@H](c2ccccc2)[C@@H](c2ccccc2)NC12C(=O)Nc1ccc([N+](=O)[O-])cc12 (some centres undefined)
- IC50 (HEK293): 18.8 µM
- IC50 (Vero): 22.4 µM
- IC50 (MDA-MB-231): 13.5 µM
- IC50 (MCF7 [1]): 15.2 µM

SMILES: COc1ccc(C2=N[C@@H](c3ccc(Cl)cc3)[C@@H](c3ccc(Cl)cc3)N2C(=O)N2CCNC(=O)C2)c(OC(C)C)c1 [NUTLIN-3]
- IC50 (HEK293): > 50 µM
- IC50 (Vero): > 50 µM
- IC50 (MDA-MB-231): 23.5 µM
- IC50 (MCF7 [1]): 11.6 µM

SMILES: O=C(c1ccc(OCCN2CCCCC2)cc1)C1[C@H](c2ccccc2)[C@@H](c2ccccc2)NC12C(=O)Nc1ccc(Cl)cc12 (some centres undefined)
- Activity (Mus musculus [2]): Non-toxic
- Activity (Homo sapiens [3]): Active
- Activity (Mus musculus [4]): Active
- Activity (MCF7 [5]): 66%
- Activity (MCF7 [6]): Active
- Activity (Homo sapiens [7]): Active
- Activity (Mus musculus [8]): Non-toxic
- Activity (Mus musculus [9]): Non-toxic
- Activity (Mus musculus [10]): Non-toxic
- Activity (Homo sapiens [11]): Active
- Activity (MCF7 [12]): Active
- Activity (Homo sapiens [13]): Active
- Activity (MCF7 [14]): Active
- Activity (MCF7 [15]): Active
- Ratio [16]: 2.5
- Activity (Mus musculus [17]): Active
- Activity (MCF7 [18]): Active
- Activity (MCF7 [19]): 66%
- Activity (MCF7 [20]): inactive
- Activity (Homo sapiens [21]): Active
- Activity (Mus musculus [22]): Non-toxic
- Activity (MCF7 [23]): Active
- Activity (MCF7 [24]): Dose-dependent effect
- Activity (MCF7 [25]): 90%
- Activity (MCF7 [26]): Active
- Activity [27]: 90%
- Ratio (MCF7 [28]): 2.5
- IC50 (HEK293): > 50 µM
- IC50 (Vero): > 50 µM
- IC50 (MDA-MB-231): 3.7 µM
- IC50 (MCF7 [1]): 6.5 µM
- Activity (MCF7 [29]): Active
- Activity (Mus musculus [30]): Non-toxic
- Activity (MCF7 [31]): Active
- Activity (Homo sapiens [32]): Active
- Activity (MCF7 [33]): Active
- Activity (Mus musculus [34]): Active

SMILES: O=C(c1ccccc1)C1[C@H](c2ccc(O)cc2)[C@@H](c2ccccc2)NC12C(=O)Nc1ccccc12 (some centres undefined)
- IC50 (HEK293): > 50 µM
- IC50 (Vero): > 50 µM
- IC50 (MDA-MB-231): 37.3 µM
- IC50 (MCF7 [1]): 36.3 µM
